The values that follow come from article PMC4371781 (Biochemistry, 2015).

Where a SMILES comes first, the peptide text is derived from it. Primed or numbered codes have the meaning given here. The star is where a group is joined. FITC = O=C1OC2(c3ccc(O)cc3Oc3cc(O)ccc32)c2ccc(NC(=S)*)cc21; FITC′ = fluorescein; Ahx = NCCCCCC(=O)O

The target in data set [1] is T1, RbAB (pocket domain of Rb) (Homo sapiens, UniProt P06400, A635F/DEL582-633/S634E).
T1 sequence (P06400 with tags, fused parts or gaps DEL582-633/S634E/A635F limits assumed): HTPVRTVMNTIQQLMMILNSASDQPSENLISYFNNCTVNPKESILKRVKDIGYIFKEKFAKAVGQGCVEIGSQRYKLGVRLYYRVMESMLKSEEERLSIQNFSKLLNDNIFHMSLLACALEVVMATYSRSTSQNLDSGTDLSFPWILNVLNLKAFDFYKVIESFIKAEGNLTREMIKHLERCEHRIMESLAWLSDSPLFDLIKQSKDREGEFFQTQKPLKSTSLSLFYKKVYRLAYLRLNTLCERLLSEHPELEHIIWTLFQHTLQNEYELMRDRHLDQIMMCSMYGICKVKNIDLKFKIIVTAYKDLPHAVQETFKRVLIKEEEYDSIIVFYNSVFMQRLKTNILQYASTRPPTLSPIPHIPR
The experiment in a line: NMR-monitored titration, 1H–15N HSQC of 15N-labeled RIZ constructs with RbAB. Format: binding. The note with it: for residues most affected by RbAB binding (loss of HSQC peak volume): 1H–15N HSQC, PBS pH 7.5, 2.5 mM DTT, 25 °C.

In data set [2] the target is HDAC1 LXCXE-like sequence LXCXE-like sequence (Homo sapiens) (UniProt Q13547). The settings on record: cited from earlier work.
Data set [3] concerns the target T1, RbAB (pocket domain of Rb). As to the kind of experiment: Competition-based ITC. Type of data set: binding. The procedure, abridged: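 RbAB (Rb residues 372–581 and 636–787 joined by an EF linker, GS N-terminus) was expressed as a GST fusion in E. coli and thrombin-cleaved. At 25 °C in 20 mM Tris pH 7.5, 140 mM NaCl and 2 mM β-mercaptoethanol, the RIZ 297–341 fragment (1154 or 984 μM) was titrated into RbAB (20 or 9 μM). RbAB was pre-mixed with excess competitor: 650 μM FITC-RIZ(254–267) or 459 μM RIZ 197–269 fragment. Kd was derived from the apparent association constant with a competition equation.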

Data set [4] has as its target T1, RbAB (pocket domain of Rb). As to the kind of experiment: Fluorescence anisotropy, direct binding assay. The procedure, abridged:
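Assays ran in PBS pH 7.5 with 2.5 mM DTT. Labelled peptide was held constant while RbAB was varied: 0.33 μM FITC-RIZ(254–267) at 25 °C, or 0.40 μM FITC-RIZ(309–319) at 20 °C. FITC was attached at the N-terminus via an aminohexanoyl spacer, with amidated C-termini. TCSPC steady-state anisotropy was corrected with a bound/free quantum-yield ratio (0.65 μM peptide ± 32.5 μM RbAB). Kd was fitted by nonlinear least squares with 95% confidence intervals.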

Data set [5] concerns the target T1, RbAB (pocket domain of Rb). The experiment in a line: Isothermal titration calorimetry, direct binding of RbAB. A digest of the protocol:
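RbAB (GST-fusion from E. coli, thrombin-cleaved) was injected stepwise into the cell at 25 °C in 20 mM Tris pH 7.5, 140 mM NaCl and 2 mM β-mercaptoethanol. Titrations were 486 μM RbAB into 28 μM full acidic region (AR), and 524 μM RbAB into 39 μM RIZ 197–269 or 48 μM RIZ 297–341 fragment. Heats of binding were recorded and fitted to a single-binding-site model.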

The next data set has as its target T2, FITC-RIZ(254-267) (human).
T2 peptide: {FITC′-Ahx}-ERLEAAACEVNDLG-NH2
As to the kind of experiment: fluorescence polarisation. On the technique in general: Polarisation of emitted light reports the rotation of a fluorescent probe.

The target of a further data set is T3, FITC-RIZ(309-319) (human, SMILES …).
T3 peptide: {FITC-Ahx}-EIRCDEKPEDL-NH2
The experiment in a line: fluorescence polarisation.

The target of data set [6] is T4, AR-N (N-terminal part of the acidic region of RIZ, residues 197-269) (human, UniProt Q13029 197-269).
T4 sequence: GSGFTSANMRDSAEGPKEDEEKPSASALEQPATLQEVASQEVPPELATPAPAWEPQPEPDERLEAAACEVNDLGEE
As to the kind of experiment: ITC. (ITC needs no label: the signal is the heat of the interaction.)

The target in data set [7] is T4, AR-N (N-terminal part of the acidic …). As to the kind of experiment: fluorescence polarisation.
Data set [8] can be described thus: NMR structural characterization of AR. Format: physicochemical.
The mark [9] stands for this setting: from 13Cα, 13Cβ, 1Hα chemical shifts, PBS pH 7.5, 25 °C.

For the molecule “EIRCDEKPEDL [peptide containing the IRCDE motif]”, the “effect of competitor peptide on AR signals in presence of RbAB” value in data set [1] (86 μM 15N-labeled AR, ~2-fold molar excess RbAB, 34-fold molar excess of RIZ(309–319) peptide, PBS pH 7.5, 25 °C) is “the intensity of all AR signals was restored”.
A word on the Kd: it is a measure of binding affinity in units of concentration. Consider “Rb pocket domain pocket domain (from UniProt P06400)”, for which the Kd in data set [2] was 10 µM.
With `CC(C)C[C@H](NC(=O)[C@H](CC(=O)O)NC(=O)[C@H](CC(N)=O)NC(=O)[C@@H](NC(=O)[C@H](CCC(=O)O)NC(=O)[C@H](CS)NC(=O)[C@H](C)NC(=O)[C@H](C)NC(=O)[C@H](C)NC(=O)[C@H](CCC(=O)O)NC(=O)[C@H](CC(C)C)NC(=O)[C@H](CCCNC(=N)N)NC(=O)[C@H](CCC(=O)O)NC(=O)CCCCCNC(=S)Nc1ccc2c(c1)C(=O)OC21c2ccc(O)cc2Oc2cc(O)ccc21)C(C)C)C(=O)NCC(N)=O` [FITC-RIZ(254–267)] ({FITC-Ahx}-ERLEAAACEVNDLG-NH2), the figures for the dissociation constant (Kd) in data set [3] and in data set [4] were 70 ± 10 µM and roughly 170 µM, respectively.
In turn, `CC[C@H](C)[C@H](NC(=O)[C@H](CCC(=O)O)NC(=O)CCCCCNC(=S)Nc1ccc2c(c1)C(=O)OC21c2ccc(O)cc2Oc2cc(O)ccc21)C(=O)N[C@@H](CCCNC(=N)N)C(=O)N[C@@H](CS)C(=O)N[C@@H](CC(=O)O)C(=O)N[C@@H](CCC(=O)O)C(=O)N[C@@H](CCCCN)C(=O)N1CCC[C@H]1C(=O)N[C@@H](CCC(=O)O)C(=O)N[C@@H](CC(=O)O)C(=O)N[C@@H](CC(C)C)C(N)=O` [FITC-RIZ(309–319)] ({FITC-Ahx}-EIRCDEKPEDL-NH2) displayed a Kd in [4] of roughly 0.36 µM.

B1: AR-N: recombinant protein, residues 197–269 (FTSA⋯LGEE) of RIZ preceded by three extraneous amino acids (GSG) (protein)
chain: GSGFTSANMRDSAEGPKEDEEKPSASALEQPATLQEVASQEVPPELATPAPAWEPQPEPDERLEAAACEVNDLGEE
modifications: left off: GST, N-terminal, cleaved
B1: the “residues most affected by RbAB binding (loss of HSQC peak volume)” value in [1] is given as “Residues 255–267 in AR-N”. The “heat/enthalpy of binding to RbAB (in words)” value in [5] (ITC, 25 °C, Tris pH 7.5) was “little or no heat is released”.

B2: RbAB (pocket domain of the retinoblastoma protein, cyclin boxes A and B joined by a two-residue linker) (domain or fragment, human)
chain: GSHTPVRTVMNTIQQLMMILNSASDQPSENLISYFNNCTVNPKESILKRVKDIGYIFKEKFAKAVGQGCVEIGSQRYKLGVRLYYRVMESMLKSEEERLSIQNFSKLLNDNIFHMSLLACALEVVMATYSRSTSQNLDSGTDLSFPWILNVLNLKAFDFYKVIESFIKAEGNLTREMIKHLERCEHRIMESLAWLSDSPLFDLIKQSKDREGEFFQTQKPLKSTSLSLFYKKVYRLAYLRLNTLCERLLSEHPELEHIIWTLFQHTLQNEYELMRDRHLDQIMMCSMYGICKVKNIDLKFKIIVTAYKDLPHAVQETFKRVLIKEEEYDSIIVFYNSVFMQRLKTNILQYASTRPPTLSPIPHIPR
Turning to B2, the Kd stood at 170 µM with FITC-RIZ(254-267), 0.36 µM with FITC-RIZ(309-319), 45 ± 20 µM in data set [6] and 90 µM in [7].

B3: AR: recombinant AR protein, residues 197–341 of human RIZ (FTSA⋯TPAM) preceded by four extraneous amino acids (GSPE) (protein)
chain: GSPEFTSANMRDSAEGPKEDEEKPSASALEQPATLQEVASQEVPPELATPAPAWEPQPEPDERLEAAACEVNDLGEEEEEEEEEDEEEEEDDDDDELEDEGEEEASMPNENSVKEPEIRCDEKPEDLLEEPKTTSEETLEDCSEVTPAM
modifications: left off: GST, end not stated, cleaved
As to B3, the “residues most affected by RbAB binding (loss of HSQC peak volume)” value in data set [1] is “Residues 306–322 ([…]) were the most affected by RbAB binding”. Besides, the “exchange between free and bound forms with RbAB” value in [1] (15N-labeled AR, increasing RbAB, PBS pH 7.5, 25 °C) was “consistent with exchange between the free and bound forms on an intermediate time scale”. The “specificity of binding to RbAB” value in data set [1] (displacement by large excess of peptide containing IRCDE motif) is “AR binding to RbAB is specific”. In data set [5] (purified components, ITC and fluorescence anisotropy), the “affinity for pocket domain of Rb (in words)” value was “submicromolar affinity”. Besides, in data set [8] (NMR, PBS pH 7.5, 2.5 mM DTT, 25 °C), the “structural state in solution” value is listed as “consistent with AR being intrinsically disordered”. Further, in data set [8] (setting [9]), the “SSP scores: virtually no residues higher than” value is reported as no more than 0.2 and the “SSP scores: virtually no residues lower than” value is no less than −0.2.
